Measurements from different studies.
Lines come from different studies, so protocols differ.
Target: Inhibitor of nuclear factor kappa-B kinase subunit alpha (CHUK, Homo sapiens, UniProt O15111)
One construct used (O15111 1-745): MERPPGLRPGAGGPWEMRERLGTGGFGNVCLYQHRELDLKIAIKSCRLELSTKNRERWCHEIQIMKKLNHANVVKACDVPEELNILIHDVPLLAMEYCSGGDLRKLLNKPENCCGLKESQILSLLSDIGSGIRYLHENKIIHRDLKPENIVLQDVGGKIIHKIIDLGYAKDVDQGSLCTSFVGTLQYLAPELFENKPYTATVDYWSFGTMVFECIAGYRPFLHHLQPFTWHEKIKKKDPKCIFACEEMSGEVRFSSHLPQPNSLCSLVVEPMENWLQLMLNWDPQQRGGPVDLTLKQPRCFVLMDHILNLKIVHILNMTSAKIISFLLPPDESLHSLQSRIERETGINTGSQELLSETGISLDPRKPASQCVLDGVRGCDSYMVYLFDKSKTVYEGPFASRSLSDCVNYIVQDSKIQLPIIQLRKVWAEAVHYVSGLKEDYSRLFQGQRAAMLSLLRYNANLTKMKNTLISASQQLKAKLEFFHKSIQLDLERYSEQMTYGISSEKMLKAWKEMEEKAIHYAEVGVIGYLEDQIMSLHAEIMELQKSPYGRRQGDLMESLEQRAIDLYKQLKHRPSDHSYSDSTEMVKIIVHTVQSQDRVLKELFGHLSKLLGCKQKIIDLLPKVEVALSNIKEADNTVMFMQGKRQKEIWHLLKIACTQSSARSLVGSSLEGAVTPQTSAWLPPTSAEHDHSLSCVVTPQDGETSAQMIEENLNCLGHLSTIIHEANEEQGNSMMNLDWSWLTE

For `CCCCC(=O)Nc1ccc(-c2ccc3ncn(CCC)c(=O)c3c2)cn1`, the remaining binding was 100% (binding, competition with immobilised ligand; 0.5 µM).
`COc1ccc2[nH]c3c4[nH]c5ccc(OC)cc5c4c4c(c3c2c1)C(=O)NC4=O` gave a remaining binding of 89% (binding; 1 µM).
`C=CC(=O)N1CCC([C@@H]2CCNc3c(C(N)=O)c(-c4ccc(Oc5ccccc5)cc4)nn32)CC1` gave an inhibition of 0% (enzyme activity, inhibitor; 1 µM).
The remaining binding of `N#Cc1ccc(NC(=O)Nc2ccccc2)cc1` is reported as 85% (cell-free assay, competition with immobilised ligand; 25 µM).
For `COc1ccc2oc(-c3ccc4nc(N)oc4c3)c/c(=N\c3ccccc3NC(=O)CCN)c2c1`, the remaining binding was 94% (binding; 1 µM).
`C#Cc1cnc(Nc2ccnc(CO)c2)nc1Nc1ccccc1S(C)(=O)=NC#N` (centres unmarked) gave a remaining signal of 100% (cell-free assay; 1 µM).
`C=CC(=O)N1CCC[C@@H](n2nc(-c3ccc(Oc4ccccc4)cc3)c3c(N)ncnc32)C1` has an inhibition of 16% (enzyme activity, inhibitor; 1 µM).
`C[C@H]1CC[C@H](n2c3cnccc3c3cnc(Nc4ccc5c(n4)CCN(C(=O)CO)C5)nc32)CC1` gave a remaining signal of 76% (cell-free assay; 1 µM).
